The target of test [1] is T1, Polyunsaturated fatty acid 5-lipoxygenase (Rattus norvegicus, UniProt P12527).
T1 sequence (P12527 whole entry): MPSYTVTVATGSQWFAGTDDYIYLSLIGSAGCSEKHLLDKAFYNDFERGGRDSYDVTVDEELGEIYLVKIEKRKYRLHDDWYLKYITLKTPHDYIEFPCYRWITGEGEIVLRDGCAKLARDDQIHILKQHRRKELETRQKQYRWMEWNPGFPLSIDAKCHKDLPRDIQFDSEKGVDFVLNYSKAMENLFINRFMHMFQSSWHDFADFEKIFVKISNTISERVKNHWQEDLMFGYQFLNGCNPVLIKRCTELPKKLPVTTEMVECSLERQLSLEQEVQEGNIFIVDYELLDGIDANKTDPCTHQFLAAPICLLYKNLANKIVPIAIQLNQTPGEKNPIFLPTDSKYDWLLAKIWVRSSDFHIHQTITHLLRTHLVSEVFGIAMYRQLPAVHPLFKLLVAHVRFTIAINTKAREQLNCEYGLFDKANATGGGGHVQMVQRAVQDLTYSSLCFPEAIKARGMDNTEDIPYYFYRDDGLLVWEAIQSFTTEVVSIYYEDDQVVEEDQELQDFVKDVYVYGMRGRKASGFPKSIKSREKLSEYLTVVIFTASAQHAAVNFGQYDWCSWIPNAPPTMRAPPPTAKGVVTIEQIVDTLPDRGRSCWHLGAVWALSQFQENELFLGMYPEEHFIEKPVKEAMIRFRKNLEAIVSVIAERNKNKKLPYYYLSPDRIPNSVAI
The test can be described thus: Inhibition of 5-LOX in rat peritoneal leukocytes. The class given is cell-based. The method in brief:
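Cell-based 5-LOX assay in rat peritoneal leukocytes, quantified with a commercial kit. Selected compounds went on to concentration–response testing to derive IC50. Values are means of three determinations, each within 10% of the mean.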

Test [2] deals with T2, Polyunsaturated fatty acid 5-lipoxygenase (Rattus norvegicus) (UniProt P12527).
T2 sequence (whole entry): T1 sequence (P12527 whole entry)
The note with it: at 5 µM.

In test [1], `O=C(Cc1cn(Cc2ccc(Cl)c(Cl)c2)c2ccccc12)N1CCOCC1` came in with an IC50 of 0.87 µM. The compound further showed an inhibition in test [2] of 81.9%.

As to `CC(C)(C)OC(=O)N1CCN(C(=O)CCCc2c[nH]c3ccccc23)CC1`, 0.74 µM corresponded to half-maximal inhibition in test [1] (IC50). The compound further registered an inhibition in test [2] of 84.1%. Regarding `COc1ccc2c(c1)c(CCCC(=O)N1CCOCC1)c(C)n2Cc1ccc(C)cc1`, the inhibition in test [2] is 26.4%. For `Cc1c(CCCC(=O)N2CCOCC2)c2cc(Cl)ccc2n1Cc1ccc(Cl)cc1`, the inhibition in test [2] came out at 37.9%. As for `Cc1[nH]c2ccc(Cl)cc2c1CCCC(=O)N1CCOCC1`, the IC50 in test [1] stood at 1.33 µM. In test [2], this compound registered an inhibition of 71.3%. The compound `CC(C)(C)OC(=O)N1CCN(C(=O)CCCc2cn(Cc3ccccc3)c3ccccc23)CC1` came in with an inhibition in test [2] of 38.2%. The compound `O=C(CCCc1c[nH]c2ccccc12)N1CCOCC1` yielded an IC50 in test [1] of 2.06 µM. In test [2], this compound yielded an inhibition of 62.3%. `O=C(Cc1cn(Cc2ccccc2)c2ccccc12)N1CCOCC1` came in with an inhibition in test [2] of 41.4%. Still for that read-out and setting: as for `COc1ccc2[nH]c(C)c(CCCC(=O)N3CCN(C(=O)OC(C)(C)C)CC3)c2c1`, the figure is 71.2%; as for `c1ccc(Cn2cc(CCCCN3CCOCC3)c3ccccc32)cc1`, 41.6%; as for `COc1ccc2c(c1)c(CCCC(=O)N1CCN(C(=O)OC(C)(C)C)CC1)c(C)n2Cc1ccccc1`, 51.5%. As for `O=C(CCCc1cn(C(=O)c2ccccc2)c2ccccc12)N1CCOCC1`, in test [2], the inhibition is 58.2%.

On to `Cc1c(CCCC(=O)N2CCOCC2)c2cc(Cl)ccc2n1Cc1ccccc1`, for which the IC50 in test [1] was 0.95 µM. Also, in test [2], the inhibition turned out to be 80.2%. The like results for `O=C(CCCc1cn(Cc2ccccc2)c2ccccc12)N1CCOCC1` were, in that order, 74 µM and 25.8%. As to `O=C(CCc1cn(Cc2ccccc2)c2ccccc12)N1CCOCC1`, the IC50 in test [1] came out at 3.17 µM. The inhibition in test [2] was determined as 63.8%. In test [2], `Cc1ccc(Cn2cc(CC(=O)N3CCOCC3)c3ccccc32)cc1` returned an inhibition of 34.6%. In turn, `CC(c1cc2ccccc2s1)N(O)C(N)=O` (stereo not drawn) registered an inhibition in test [2] of 86.9%. On to `COc1ccc2c(c1)c(CCCOc1cc(F)cc(C3(OC)CCOCC3)c1)c(C)n2Cc1ccccc1`, for which, in test [2], the inhibition was 46.5%. Turning to `O=C(CCCc1cn(C(=O)c2ccc(Cl)cc2)c2ccccc12)N1CCOCC1`, the inhibition in test [2] stood at 32.4%. On to `O=C(CCc1cn(Cc2ccc(Cl)c(Cl)c2)c2ccccc12)N1CCOCC1`, for which the inhibition in test [2] turned out to be 38.5%.

The compound `O=C(CCc1cn(C(=O)c2ccc(Cl)cc2)c2ccccc12)N1CCOCC1` came in with an inhibition in test [2] of 26%.

In test [1], `COc1ccc2c(c1)c(CCCC(=O)N1CCOCC1)c(C)n2C(=O)c1ccc(Cl)cc1` displayed an IC50 of 2.25 µM. Moreover, the inhibition in test [2] turned out to be 70.2%.

For `COC1(c2cc(F)cc(OCCc3c[nH]c4ccccc34)c2)CCOCC1`, the IC50 in test [1] was 2.38 µM. Also, in test [2], the inhibition was determined as 64.2%.

In the case of `O=C(Cc1cn(C(=O)c2ccccc2)c2ccccc12)N1CCOCC1`, in test [2], the inhibition was found to be 21%. Regarding `O=C(Cc1c[nH]c2ccccc12)N1CCOCC1`, in test [2], the inhibition turned out to be 15.9%. For the compound `O=C(CCCc1cn(Cc2ccccc2)c2ccccc12)N1CCNCC1`, it took 0.85 µM to reach half-maximal inhibition in test [1] (IC50). In test [2], this compound returned an inhibition of 95.4%. With `O=C(CCCc1cn(Cc2ccc(Cl)c(Cl)c2)c2ccccc12)N1CCOCC1`, the inhibition in test [2] is 26.7%.

`CS(=O)(=O)N1CCN(C(=O)CCCc2cn(Cc3ccccc3)c3ccccc23)CC1`: in test [2], the inhibition worked out at 23.9%. The same measure, in the same setting: to `COc1ccc2c(c1)c(CCCC(=O)N1CCNCC1)c(C)n2Cc1ccccc1` belongs 64.6%; to `O=C(CCc1c[nH]c2ccccc12)N1CCOCC1`, 33%.

Compound `COc1ccc2c(c1)c(CCCC(=O)N1CCOCC1)c(C)n2Cc1ccccc1` had an inhibition in test [2] of 54.2%. The compound `Cc1ccc(Cn2cc(CCCC(=O)N3CCOCC3)c3ccccc32)cc1` yielded an inhibition in test [2] of 33.9%. Regarding `COc1ccc2[nH]c(C)c(CCCC(=O)N3CCOCC3)c2c1`, in test [1], the 50% inhibitory concentration (IC50) turned out to be 3.16 µM. The compound also gave an inhibition in test [2] of 72.9%.

In test [2], `COC1(c2cc(F)cc(OCCc3cn(Cc4ccccc4)c4ccccc34)c2)CCOCC1` returned an inhibition of 31.8%. Still for that read-out and setting: to `O=C(Cc1cn(C(=O)c2ccc(Cl)cc2)c2ccccc12)N1CCOCC1` belongs 22.4%; to `O=C(CCc1cn(C(=O)c2ccccc2)c2ccccc12)N1CCOCC1`, 23.4%. As for `Cc1ccc(Cn2cc(CCC(=O)N3CCOCC3)c3ccccc32)cc1`, the inhibition in test [2] came to 55.2%.

What is called IC50 is the midpoint of a concentration-inhibition curve. Read a low IC50 as higher potency. By inhibition is commonly meant how much of the control response was suppressed.

These data come from ChEMBL document CHEMBL1144630, “Indole derivatives as potent inhibitors of 5-lipoxygenase: design, synthesis, biological evaluation, and molecular modeling” (Bioorg Med Chem Lett, 2007).
